# Shown are actives, neighbours in structure and some others; about 1.9% of the full set was active somewhere.
# ABHD5-PLIN5 inh: ABHD5-PLIN5 protein interaction inhibition. 360,000 tested, 0.78% active. Q00G26+Q8WTS1. inhibition, % at 4 µM. Split G. princeps luciferase complementation, luminescence, 4 h;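 active means inhibition above the mean inhibition across every tested compound plus 3 SD, cut at about 22% in these data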
# GAA850 FXN act: frataxin GAA850 promoter activation; HEK293 lucGAA850 FXN promoter luciferase reporter, 24 h; percent of 10 µM SAHA response; activation, % at 6 µM; 360,000 tested, 0.56% active;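 active means activation above the average of all compounds screened plus 3 SD, cutoff fixed separately per campaign, cut at about 7.5% in these data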
# Hsp70 act: switches on Hsp70 transcription | HeLa Hsp70 promoter luciferase reporter, luminescence; scaled: vehicle 0, proteasome-inhibitor control 100% | 200,000 tested, 0.04% active | activation, % at 10 µM;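 active means activation above the mean across all tested compounds plus 3 SD, cutoff set per campaign, cut at about 5.5% in these data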
# HIF activator: HIF pathway transcriptional activation. 300,000 tested, 0.32% active. U2OS HRE-luciferase reporter, luminescence; normalized: DMSO 0%, desferrioxamine 100%. activation, % at 7.5 µM (by protocol). AID 1910;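 active means mean activation of at least 10% of the iron chelator positive control signal, with at least half of replicates also reaching 10%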
# TAG inh: triacylglycerol accumulation inhibition. inhibition, % at 12.5 µM. H9c2 cells, Nile Red lipid (TAG) fluorescence; cells loaded with 200 µM oleic acid. 230,000 tested, 0.66% active. AID 651582;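 active means pattern-corrected inhibition of lipid staining of at least 50% with the nuclear-stain viability signal not falling by more than 50%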
# Rad51 HR inh: blocks human Rad51 in homologous recombination | Q06609 | hRad51 DNA strand exchange, fluorescence dequenching | inhibition, % at 10 µM | 200,000 tested, 0.085% active;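 active means inhibition above 40% at the single screening dose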
#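 System: human Rad51 nucleoprotein filaments preassembled on unlabelled ssDNA. Reagent: labelled 47-mer dsDNA for strand exchange. Schedule: 30-min compound preincubation and 15-min exchange, both room temperature. Measured by: FRET fluorescence dequenching, excitation 485 nm, emission 520 nm. Read-out: Fluorescence-based percent inhibition, control- and blank-normalised. Benchmarks: plate controls and plate blanks.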
# ABHD5 PLIN5 conf: confirmation of human ABHD5-PLIN5 interaction inhibitors. shares compounds with ABHD5-PLIN5 inh. biochemical ABHD5-PLIN5 interaction, luminescence. inhibition, % at 4 µM. 2,200 tested, 67% active; in the data active means inhibition above about 23%
# HNF4 counter: counter-screen for ABHD5-PLIN5 inhibitors: HNF4 split-luciferase | 2,200 tested, 77% active | inhibition, % at 4 µM | shares compounds with ABHD5-PLIN5 inh | HNF4 dimerization, luminescence, biochemical;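 active means mean inhibition across replicate wells exceeding the computed hit threshold, cut at about 13% in these data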;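 further: light from luciferase halves that rejoin when HNF4 fusion proteins dimerize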
# Target sequence (P41235 whole entry, looked up, the tested form may be a part): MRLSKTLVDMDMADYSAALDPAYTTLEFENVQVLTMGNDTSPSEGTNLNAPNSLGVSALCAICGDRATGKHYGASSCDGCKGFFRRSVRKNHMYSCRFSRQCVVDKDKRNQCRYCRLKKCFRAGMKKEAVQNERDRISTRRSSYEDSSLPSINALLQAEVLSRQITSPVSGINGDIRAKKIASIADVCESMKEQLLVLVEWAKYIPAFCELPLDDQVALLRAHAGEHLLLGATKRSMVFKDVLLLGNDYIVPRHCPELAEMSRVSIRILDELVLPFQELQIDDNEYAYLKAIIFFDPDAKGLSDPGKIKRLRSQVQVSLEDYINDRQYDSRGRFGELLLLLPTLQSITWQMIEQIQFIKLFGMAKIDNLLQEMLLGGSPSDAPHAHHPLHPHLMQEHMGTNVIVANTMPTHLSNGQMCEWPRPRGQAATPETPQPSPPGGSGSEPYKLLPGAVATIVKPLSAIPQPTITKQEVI
# A number is an active result; i = inactive; nt = not tested or not shown.
SMILES,ABHD5-PLIN5 inh,GAA850 FXN act,Hsp70 act,HIF activator,TAG inh,Rad51 HR inh,ABHD5 PLIN5 conf,HNF4 counter
COc1ccc(C=C(C(=O)c2ccccc2)C(=O)c2ccccc2)cc1,60.2,nt,nt,nt,nt,nt,60.5,55.6
CCN1CCN(Cc2ccc(NC(=O)c3ccc(C)c(NC(=O)c4nccnc4N)c3)cc2C(F)(F)F)CC1,i,i,nt,i,i,i,nt,nt
CCCCn1c(=O)n(CC(=O)Nc2ccc(C)c(Cl)c2)c(=O)c2c1ncn2Cc1ccco1,36,i,i,i,i,i,26,i
Cn1cccc1/C=C1\CC(C(C)(C)C)C/C(=C\c2cccn2C)C1=O (stereo unspecified),25.5,i,i,i,i,i,i,25.9
CCC(C)NC(=O)Nc1ccc2c(c1)N(C)C(=O)c1ccccc1S2 (stereo unspecified),46,i,i,i,nt,i,60,i
O=C(CN(C(=O)CSc1nc2ccccc2o1)c1cccc(F)c1)NC1CCCCC1,i,i,i,i,nt,i,nt,nt
O=C(NCCCN1CCOCC1)c1cc(-c2ccc(O)cc2)on1,i,i,i,i,i,i,nt,nt
COc1cc(CNCc2ccccn2)ccc1OCc1ccc(Cl)cc1Cl,25,i,i,i,i,i,i,i
CN1/C(=C/C=C/c2n(C)c3cc([N+](=O)[O-])c([N+](=O)[O-])cc3[n+]2C)C(C)(C)c2ccccc21,34,i,nt,nt,i,nt,35,56
O=C(/C=C/c1cccc2ccccc12)c1ccncc1,65,i,i,i,i,i,96,96
C#CCOCCOCCOCCNc1nc(N2CCN(C(=O)CCCCCCCCCCNC(=O)[C@@H](CCSC)n3cc(CCO)nn3)CC2)nc(N2CCN(C(=O)CCCCCCCCCCNC(=O)[C@H](CO)n3cc(CCCCCN)nn3)CC2)n1,46,i,nt,nt,i,nt,i,i
N#Cc1ccc(/C=C/C(=O)c2ccccc2)cc1,83,i,nt,i,nt,i,100,105
COc1ccc(-n2c(N)c(C(=O)NCc3ccco3)c3nc4ccccc4nc32)c(OC)c1,28.9,i,i,i,nt,i,50.7,67.5
Cn1c(CN2CCCCC2)nc2cc(NC(=O)c3ccc(Cl)cc3)ccc21,i,i,i,i,nt,i,nt,nt
CC(=O)c1cccc(NCC(=O)N2CCN(S(=O)(=O)c3ccccc3)CC2)c1,i,i,nt,nt,i,nt,nt,nt
COc1ccccc1/C=C/C(=O)c1ccc(Cl)cc1,27,i,i,i,nt,i,69,49
C#CCOCCOCCOCCNc1nc(N2CCN(C(=O)CCCCCCCCCCNC(=O)Cn3cc(CCCCCN)nn3)CC2)nc(N2CCN(C(=O)CCCCCCCCCCNC(=O)Cn3cc(C[C@@H](C)O)nn3)CC2)n1,46.8,i,nt,nt,i,nt,i,i
O=Cc1sc(Nc2ccccc2)nc1Cl,i,i,i,i,i,i,nt,nt
COC(=O)COc1ccc(S(=O)(=O)NCc2ccccn2)cc1,i,i,nt,i,nt,nt,nt,nt
N#CC1=C(N)NC(=S)C(C(N)=O)C1c1ccc(Cl)cc1Cl (stereo unspecified),57,i,i,i,i,i,i,101
O=c1c2c3nc4ccccc4nc3n(Cc3ccccc3)c2ncn1Cc1ccco1,43.8,i,i,nt,nt,i,96.2,94.7
CS(=O)(=O)N(CC(=O)O)c1ccc(C23CC4CC(CC(C4)C2)C3)cc1,i,i,nt,i,nt,nt,nt,nt
N#Cc1c(N)n(CCCN2CCOCC2)c2nc3ccccc3nc12,i,i,i,nt,i,i,nt,nt

# Screening results as filed in PubChem.
